PubChem BioAssay
Active and inactive are the calls of the source.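 The calls were made as follows, unless noted: active = viability at or below 10% of carrier control in both of two separate runs; inconclusive = viability at or below 10% in only one of the two runs; inactive = the rest.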

Columns and labels:
[1] = Her2 expression decrease, cell viability multiplex – SKBR3 breast tumor cells, AlphaScreen, ATP viability, primary screen (AID 461;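 active = Her2 level under about 52% in both replicate screens, with viability over 70% of control, limit read from the data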;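 as to Her2 level: lower value means less Her2 protein in the cells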;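 as to viability: percent of carrier control wells set as 100% viability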); conditions: SKBR3 Her2 protein level, 18-24 h, measured here: SKBR3 viability, ATP luminescence, at 10 µM
[2] = biological target: Receptor tyrosine-protein kinase erbB-2 (Homo sapiens) (UniProt P04626); assay: as above; conditions: 18-24 h, at 10 µM, stronger effect = lower value
[3] = reduced viability of SK-BR-3 breast cancer cells – cell-based, 24 h, human, pilot screen (AID 572); conditions: SK-BR-3 viability, CellTiter-Glo luminescence, at 10 µM, stronger effect = lower value;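 also: compound exposure lasted between 18 and 24 h rather than exactly 24 h; 100% = carrier-treated control wells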
[4] = HUVEC growth inhibition – cell-based, human, primary screen (AID 575;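 active = viability at or below 30% in both replicate assays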;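 also: 100% = median of untreated cell wells with 0.1% DMSO on each plate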); conditions: HUVEC proliferation, CellTiter-Glo luminescence, 72 h; at 10 µM; stronger effect = lower value
How it was run: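 Assay system: Primary human umbilical vein endothelial cells | Quantity: 1250 cells per well | Medium: Supplemented EBM, 2% fetal bovine serum | Detection: CellTiter-Glo luminescence measuring cellular ATP | Read-out: % viability vs DMSO wells | Plate: Collagen-coated 384-well format | Times: 72 h exposure, 37 °C, 5% CO2, 30 min RT equilibration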

[5] = H69AR cell proliferation blockers – human, duplicate replicates, primary screen (AID 580;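 active = viability at or under a set limit in both replicates, limit being median viability minus 3 SD, cut at about 48% in these data, passing the limit was not always enough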;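 also: 100% = mean luminescence of untreated wells and 0% = no signal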); conditions: H69AR lung tumor cells viability, ATP luminescence, 72 h; at 10 µM; stronger effect = lower value
[6] = MRP1 drug-resistance reversers in H69AR cells – cell-based, doxorubicin co-treatment, pilot screen (AID 601;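 active = viability loss from added drug above about 55%, and viability with drug at most 40%, in both replicates, limit read from the data, passing the limit was not always enough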); conditions: CellTiter-Glo, 72 h, at 10 µM; for differential viability (reversal): stronger effect = higher value
[7] = yeast transport mutant growth inhibition pilot in 384-well plates, post-Golgi transport modulator project (AID 636; in the data active = inhibition above about 31%); conditions: absorbance 615 nm, about 18 h, stronger effect = higher value
[8] = growth suppression of yeast trafficking mutant, preliminary HTS, modulators of trafficking downstream of Golgi apparatus project, 1536-format plate, OD 615 nm (AID 637; in the data active = inhibition above about 30%); conditions: yeast transport mutant growth, absorbance 615 nm, 18 h; stronger effect = higher value
[9] = H69AR cells + 2 uM doxorubicin, measured here: viability with 2 uM doxorubicin, stronger effect = lower value
[10] = H69AR cells, compound alone cytotoxicity

Chain of Receptor tyrosine-protein kinase erbB-2 (Homo sapiens) (P04626 whole entry, looked up): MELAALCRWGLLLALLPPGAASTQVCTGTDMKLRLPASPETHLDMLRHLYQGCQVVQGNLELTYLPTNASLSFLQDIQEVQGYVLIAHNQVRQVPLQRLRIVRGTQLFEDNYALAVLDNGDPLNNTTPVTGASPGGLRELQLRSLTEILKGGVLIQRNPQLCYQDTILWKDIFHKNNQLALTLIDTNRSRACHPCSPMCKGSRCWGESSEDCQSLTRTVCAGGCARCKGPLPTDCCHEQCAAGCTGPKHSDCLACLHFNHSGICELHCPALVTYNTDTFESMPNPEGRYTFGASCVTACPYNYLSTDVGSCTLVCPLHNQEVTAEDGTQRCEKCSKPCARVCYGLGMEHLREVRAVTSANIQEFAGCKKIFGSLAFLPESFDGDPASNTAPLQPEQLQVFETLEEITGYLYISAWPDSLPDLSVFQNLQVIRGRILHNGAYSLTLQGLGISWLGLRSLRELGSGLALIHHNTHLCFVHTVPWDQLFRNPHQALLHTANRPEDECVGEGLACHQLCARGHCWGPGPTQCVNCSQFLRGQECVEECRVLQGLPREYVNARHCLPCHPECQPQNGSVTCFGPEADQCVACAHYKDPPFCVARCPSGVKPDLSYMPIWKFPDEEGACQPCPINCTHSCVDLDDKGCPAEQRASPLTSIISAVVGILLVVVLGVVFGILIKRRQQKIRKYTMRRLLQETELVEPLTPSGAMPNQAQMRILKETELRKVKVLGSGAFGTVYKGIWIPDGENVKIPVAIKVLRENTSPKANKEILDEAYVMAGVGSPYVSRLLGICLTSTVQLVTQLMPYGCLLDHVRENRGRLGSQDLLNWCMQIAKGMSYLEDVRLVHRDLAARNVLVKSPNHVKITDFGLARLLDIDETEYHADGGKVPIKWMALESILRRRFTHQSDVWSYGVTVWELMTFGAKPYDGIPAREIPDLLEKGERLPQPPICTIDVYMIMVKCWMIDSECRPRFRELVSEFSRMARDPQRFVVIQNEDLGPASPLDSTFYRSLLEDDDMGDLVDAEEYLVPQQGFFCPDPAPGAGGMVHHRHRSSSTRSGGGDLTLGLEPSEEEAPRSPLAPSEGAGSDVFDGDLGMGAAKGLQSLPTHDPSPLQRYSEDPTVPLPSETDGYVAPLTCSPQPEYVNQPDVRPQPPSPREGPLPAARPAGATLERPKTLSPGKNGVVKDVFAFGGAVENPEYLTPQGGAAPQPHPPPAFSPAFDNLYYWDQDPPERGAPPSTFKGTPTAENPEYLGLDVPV

Row | SMILES | viability [1] [%] | Her2 level [2] | viability [3] | viability [4] | viability [5] | differential viability (reversal) ([6]; H69AR cells + 2 uM doxorubicin) | viability [6, 9] [%] | viability [6, 10] [%] | inhibition [7] | inhibition [8]
1 | O=C1Nc2ccccc2OC1CC(=O)N1CCCC1 (stereo not given) | 88.5 | 91.5% (inactive) | 88.5% (inactive) | 94.7% (inactive) | 102% (inactive) | 11.9% (inactive) | 90.5 | 102 | -2.53% (inactive) | 0.66% (inactive)
2 | COc1ccc2cc(CN(Cc3ccco3)C(c3nnnn3C3CCCCC3)C(C)C)c(=O)[nH]c2c1 (stereo not given) | 100 | 83% (inactive) | 100% (inactive) | 47.1% (inactive) | 33.1% (active) | 7.31% (inactive) | 25.8 | 33.1 | -0.54% (inactive) | -4.59% (inactive)
3 | Cc1ccc(Cl)cc1N1CCN(C(=O)C2CCCN(S(=O)(=O)c3cnc[nH]3)C2)CC1 (stereo not given) | 86.5 | 99.5% (inactive) | 86.5% (inactive) | 69.8% (inactive) | 83.8% (inactive) | 5.75% (inactive) | 78 | 83.8 | -2.93% (inactive) | -2.62% (inactive)
4 | Cc1ccc(Oc2ccc(-c3nc(N)nc(N)n3)cc2)cc1 | 112 | 82% (inactive) | 112% (inactive) | 76.6% (inactive) | 108% (inactive) | 23.1% (inactive) | 84.8 | 108 | -5.33% (inactive) | 2.1% (inactive)
5 | CN1CCN(CCCNC(=O)C2CC(=O)N(C3CCCCC3)C2)CC1 (stereo not given) | 106 | 90% (inactive) | 106% (inactive) | 88.8% (inactive) | 91.4% (inactive) | -3.83% (inactive) | 95.2 | 91.4 | -4.47% (inactive) | 3.06% (inactive)
6 | Cn1c(=O)c2c(nc(NCc3ccccc3)n2CCCc2ccccc2)n(C)c1=O | 84 | 88% (inactive) | 84% (inactive) | 69.5% (inactive) | 83.4% (inactive) | -9.82% (inactive) | 93.2 | 83.4 | -0.81% (inactive) | -3.11% (inactive)
7 | Cc1nn(-c2ccccc2)c2sc(C(=O)N3CCOCC3)cc12 | 88.5 | 84.5% (inactive) | 88.5% (inactive) | 71.9% (inactive) | 87.3% (inactive) | -2.3% (inactive) | 89.6 | 87.3 | -6% (inactive) | -0.48% (inactive)
8 | COc1ccc(Cn2nnnc2C(c2ccccc2OC)N2CCC(C(N)=O)CC2)cc1 (stereo not given) | 100 | 91% (inactive) | 100% (inactive) | 105% (inactive) | 85.4% (inactive) | 1.34% (inactive) | 84 | 85.4 | -5.73% (inactive) | 8.52% (inactive)
9 | CCc1nnc2n1N=C(c1ccc(-c3ccc(Cl)cc3Cl)o1)CS2 | 99.5 | 81.5% (inactive) | 99.5% (inactive) | 110% (inactive) | 108% (inactive) | 23.9% (inactive) | 84.4 | 108 | -2.99% (inactive) | -3.17% (inactive)
10 | C=CCOc1ccc(/C=N/n2cncn2)cc1OC | 85 | 112% (inactive) | 85% (inactive) | 103% (inactive) | 94.6% (inactive) | 8.46% (inactive) | 86.2 | 94.6 | 9.86% (inactive) | 16.8% (inactive)
11 | CCn1nc(C(=O)OCC(=O)c2cc(C)n(Cc3cccs3)c2C)c2ccccc2c1=O | 93.5 | 93% (inactive) | 93.5% (inactive) | 84.1% (inactive) | 83.6% (inactive) | -9.39% (inactive) | 93 | 83.6 | -3.2% (inactive) | 26.6% (inactive)
12 | CC(=O)c1cccc(NC(=O)N2CCCC2C(=O)NCc2ccc(C)cc2)c1 (stereo not given) | 104 | 93.5% (inactive) | 104% (inactive) | 92.5% (inactive) | 95.6% (inactive) | 8.41% (inactive) | 87.1 | 95.6 | -8.92% (inactive) | 8.33% (inactive)
13 | COCCNC(=O)c1ccc2c(c1)nc(C)n2-c1cccc(F)c1 | 129 | 79.5% (inactive) | 129% (inactive) | 92.7% (inactive) | 90.5% (inactive) | -0.17% (inactive) | 90.6 | 90.5 | -0.92% (inactive) | 4.35% (inactive)
14 | COC(=O)c1cc(NS(=O)(=O)c2ccc3c(c2)CCC(=O)N3)cc(C(=O)OC)c1 | 112 | 86% (inactive) | 112% (inactive) | 94.2% (inactive) | 96.5% (inactive) | 1.56% (inactive) | 95 | 96.5 | 0% (inactive) | -2.86% (inactive)
